Assay results from PMC6366617 (Science (New York, N.Y.), 2019).

B1: sushi 1 domain of GABABR1a (Fc-tag enzymatically removed) (domain or fragment)
chain: TSEGCQIIHPPWEGGIRYRGLTRDQVKAINFLPVDYEIEYVCRGEREVVGPKVRKCLANGSWTDMDTPSRCVR
B2: sushi 1 peptide: sushi 1 domain of GABABR1a, recombinant (protein)
chain: B1 chain
modifications: left off: Fc, end not stated, kept
B3: sAPLP1: soluble APP-like protein 1, lacks a conserved ExD (protein)
chain: SLAGGSPGAAEAPGSAQVAGLCGRLTLHRDLRTGRWEPDPQRSRRCLRDPQRVLEYCRQMYPELQIARVEQATQAIPMERWCGGSRSGSCAHPHHQVVPFRCLPGEFVSEALLVPEGCRFLHQERMDQCESSTRRHQEAQEACSSQGLILHGSGMLLPCGSDRFRGVEYVCCPPPGTPDPSGTAVGDPSTRSWPPGSRVEGAEDEEEEESFPQPVDDYFVEPPQAEEEEETVPPPSSHTLAVVGKVTPTPRPTDGVDIYFGMPGEISEHEGFLRAKMDLEERRMRQINEVMREWAMADNQSKNLPKADRQALNEHFQSILQTLEEQVSGERQRLVETHATRVIALINDQRRAALEGFLAALQADPPQAERVLLALRRYLRAEQKEQRHTLRHYQHVAAVDPEKAQQMRFQVHTHLQVIEERVNQSLGLLDQNPHLAQELRPQIQELLHSEHLGPSELEAPAPGGSSEDKGGLQPPDSKDDTPMTLPKGSTEQDAASPEKEKMNPLEQYERKVNASVPRGFPFHSSEIQRDELAPAGTGVSRE
modifications: left off: Fc, end not stated, kept
B4: APP 17mer peptide (APP695 204-220AA) (peptide, UniProt P05067-4 204-220, looked up)
peptide: DDSDVWWGGADTDYADG
B5: APP 9mer peptide (APP695 residues 204-212) (peptide, UniProt P05067-4 204-212, looked up)
peptide: DDSDVWWGG

Tests used:
[1] = tested on: Schaffer collateral synapses, acute hippocampal slices; set-up: species or system mouse; details: for paired-pulse ratio (PPR): 1 μM protein, first 2 stimuli at 20, 50 and 100 Hz
How it was run: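 Acute mouse hippocampal slices were pre-incubated 90 min with or without 1 μM test protein (Fc tag removed), with or without 10 μM CGP54626. fEPSPs were recorded in CA1 stratum radiatum on Schaffer collateral stimulation. Input/output: 0.1 Hz, 30–150 μA. Bursts at 20, 50 and 100 Hz were normalized to the first response peak. PPR used the first two pulses. n is slices. Means ± SEM.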

[2] = tested on: neurons lacking APP; App/Aplp1 dKO cultures (mEPSCs); assay: mEPSC recording in neurons lacking APP / App/Aplp1 dKO cultures; format: cell-based, mouse
GABABR1a sushi 1 = assay: Biolayer interferometry, sAPPα binding to immobilized sushi peptides; details: sAPPα Fc-tag enzymatically removed; immobilized Fc-tagged sushi peptides
[3] = tested on: cultured mouse hippocampal neurons (mEPSCs); assay: mEPSC recording in cultured hippocampal neurons; format: cell-based; details: for reduction of mEPSC frequency: P < 0.001, 12-17 DIV; for effect on mEPSC frequency: acute application, Fc-tag enzymatically removed (ExD-AcD, sAPPαΔExD; n=17-20, N=3)
[4] = tested on: cultured mouse hippocampal neurons (mIPSCs); assay: mIPSC recording in cultured hippocampal neurons; format: cell-based; details: for reduction of mIPSC frequency: acute, P < 0.001
How it was run: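 Mouse hippocampal neurons in culture (12–17 DIV) were recorded for miniature currents, and mIPSCs were separated from mEPSCs by their decay kinetics. Frequency was compared between baseline and acute application of 250 nM test protein, or of 30 μM baclofen as GABABR agonist reference. n is cells.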

App KO mice = details: cited from earlier work
[5] = tested on: neurons lacking APP; App/Aplp1 dKO cultures (mIPSCs); assay: mIPSC recording in neurons lacking APP / App/Aplp1 dKO cultures; format: cell-based, mouse
[6] = target: sushi 1 domain of GABABR1a (Homo sapiens, UniProt Q9UBS5); assay: Isothermal titration calorimetry; format: binding; details: ITC
How it was run: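 Isothermal titration calorimetry was run between purified test protein and purified GABABR1a sushi 1 domain. Fc tags were enzymatically removed from both. The dissociation constant (KD) was derived from the titration.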

[7] = tested on: synaptic transmission and plasticity; details: ref [16]–[19]; cited from earlier work
[8] = tested on: cultured hippocampal mouse neurons (presynaptic strength); assay: FM1-43 presynaptic vesicle recycling in cultured hippocampal neurons; format: cell-based
How it was run: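 Cultured mouse hippocampal neurons were loaded and unloaded with FM1–43 by a combined stimulation paradigm, before and after test protein (Fc tag enzymatically removed; dose series, 1 μM top). Presynaptic strength S = ΔF at individual boutons × density of FM+ boutons per image area. Antagonist arms were run with or without GABABR antagonist, normalized to control. N is independent experiments. Means ± SEM, one-way ANOVA with Tukey post hoc.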

GABABR1b = assay: Cell-surface binding assay, GABABR1b-expressing HEK293T cells; details: immunostaining, confocal, pDisplay vector, n=24
How it was run: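 Fc-tagged test protein, affinity-purified from transfected HEK293T supernatants, was applied to HEK293T cells displaying the receptor ectodomain at the surface (pDisplay). Fc alone served as control. Bound protein was detected by immunostaining, imaged by confocal microscopy and quantified per cell. n is total cells from 3–4 independent experiments. Means ± SEM, two-way ANOVA with Bonferroni post hoc.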

GABABR2 = assay: Cell-surface binding assay, GABABR2-expressing HEK293T cells; details: immunostaining, confocal, pDisplay vector, n=24
[9] = target: sAPPα (Fc-tag enzymatically removed) (UniProt P05067-4 18-612); assay: ITC
[10] = tested on: sAPPα-Fc binding to GABABR1a-expressing HEK293T cells; assay: Competition of sAPPα-Fc binding to GABABR1a-expressing HEK293T cells; details: increasing concentrations of untagged sushi 1 peptide, excess; n=24-31
[11] = target: B1; assay: ITC
[12] = 1 μM sAPPα, 90 min pre-incubation, 0.1 Hz, 30-150 μA
[13] = 30 μM baclofen, App/Aplp1 dKO vs WT cultures

sAPPα: soluble APP ectodomain released by α-secretase; purified recombinant protein
paired-pulse ratio (PPR) [1]: increased PPR for each frequency
decrease of slope of the input/output (i/o) curve [1, 12]: 23%
fEPSP amplitude [1, 12]: reduced fEPSP amplitude
effect on mEPSC frequency in neurons lacking APP ([2]; sAPPα, neurons lacking APP): still reduced mEPSC and mIPSC frequency
binding of sAPPα to sushi 1 (biolayer interferometry) (GABABR1a sushi 1): sushi 1 peptide was sufficient for binding sAPPα
effect on mEPSC frequency at 25 nM ([3]; 25nM sAPPα): already apparent at 25nM
effect on mEPSC amplitude ([3]; 250 nM sAPPα (Fc-tag removed), acute): without affecting mEPSC amplitude
reduction of mEPSC frequency ([3]; 250 nM sAPPα (Fc-tag removed), acute, n=13 cells): 39 ± 5%
reduction of mIPSC frequency ([4]; 250 nM sAPPα, n=13 cells): 44 ± 5%
reduction in mIPSC amplitude ([4]; sAPPα, acute (250 nM)): 14%
rescue of spine density defects (App KO mice; ref [20]): sufficient to rescue synaptic defects in App KO mice, including defects in spine density
rescue of LTP defects (App KO mice; ref [21], [22]): sufficient to rescue synaptic defects in App KO mice
rescue of spatial learning defects (App KO mice; ref [21]): sufficient to rescue synaptic defects in App KO mice
effect on mIPSC frequency in neurons lacking APP ([5]; sAPPα, neurons lacking APP): still reduced mEPSC and mIPSC frequency
Kd ([6]; read-out: dissociation constant (KD) for sAPPα-sushi 1, purified proteins, Fc-tag enzymatically removed from both): 431 nM
effect on LTP [7]: an enhancement of LTP
effect on synaptic activity [7]: a reduction in synaptic activity
reduction of total presynaptic strength (S = ΔF × D) ([8]; 1 μM sAPPα, FM1-43 loading/unloading, n=8 experiments, P < 0.001): 57 ± 7%
total presynaptic strength (S = ΔF × D), dose dependence ([8]; FM1-43 loading/unloading, sAPPα Fc-tag enzymatically removed, N=5-8): decreased the total presynaptic strength

sAPPβ: soluble APP ectodomain released by β-secretase
effect on mEPSC frequency [3]: similarly reduced mEPSC frequency

sAPPαΔExD: sAPPα with deletion of the ExD
paired-pulse ratio (PPR) [1]: abolished the sAPPα-mediated effect
effect on the i/o curve with ExD deletion ([1]; sAPPαΔExD 1 μM): abolished the sAPPα-mediated effect on the i/o curve
effect on mEPSC frequency [3]: had no effect
effect on mIPSC frequency ([4]; acute application): not sAPPαΔExD, reduced mIPSC frequency
decrease of total presynaptic strength with ExD deletion ([8]; sAPPαΔExD 1 μM, FM1-43): not observed

residues 211–220: peptide of APP695 residues 211–220 (GGADTDYADG)
binding affinity to sushi 1 (in words) ([6]; for ExD-AcD Fc-tag enzymatically removed): failed to bind sushi 1

NCC(CC(=O)O)c1ccc(Cl)cc1 (stereo not drawn) [baclofen, reference compound]
effect on mEPSC frequency in App/Aplp1 dKO cultures [2, 13]: similarly reduced mEPSC and mIPSC frequency
reduction of mEPSC frequency ([3]; 30 μM baclofen, acute, n=14 cells): 63 ± 5%
reduction of mIPSC frequency ([4]; 30 μM baclofen, n=14 cells): 62 ± 5%
effect on mIPSC frequency in App/Aplp1 dKO cultures [5, 13]: similarly reduced mEPSC and mIPSC frequency

C[C@H](NC[C@H](O)CP(=O)(O)CC1CCCCC1)c1ccc(Cl)c(Cl)c1 [CGP54626, reference compound]
effect of CGP54626 on sAPPα-mediated decrease in i/o slope ([1]; CGP54626 10 μM, preincubation of slices): abolished the sAPPα-mediated decrease in the slope of the i/o curve
effect of CGP54626 on sAPPα-induced decrease of presynaptic strength ([8]; CGP54626 10μM, N=8): occluded

C[C@H](NC[C@H](O)CP(=O)(O)Cc1ccccc1)c1ccc(Cl)c(Cl)c1 [CGP55845, reference compound]
effect of CGP55845 pretreatment on APP 17mer reduction of mEPSC frequency ([3]; CGP55845 5μM, 17mer 250 nM, n=16, N=3 (without CGP n=14, N=3)): blocks this effect
effect of CGP55845 pretreatment on sAPPα effect on mIPSC frequency ([4]; CGP55845 5 μM, pretreatment): blocked by pretreatment

sAPPα-Fc: recombinant sAPPα with C-terminal Fc-tag from transfected HEK293T supernatants
binding to GABABR1b-expressing cells (GABABR1b): not to GABABR1b-
binding to GABABR2-expressing cells (GABABR2): not to GABABR1b-, or GABABR2-, expressing cells

B1
Kd [9]: 431 nM

B2
blocking of sAPPα-Fc binding to GABABR1a-expressing cells [10]: blocked binding of sAPPα-Fc to GABABR1a-expressing cells

B3
effect on mEPSC frequency [3]: did not reduce mEPSC frequency
reduction in mIPSC frequency by sAPLP1 ([4]; sAPLP1, acute, n=17 cells, P < 0.05): 17 ± 9%

B4
Kd [11]: 810 nM

B5
Kd [11]: 2300 nM
